Assay [1] deals with Histamine H3 receptor (Rattus norvegicus, UniProt Q9QYN8). The experiment in a line: Displacement of [3H]R-alpha-methylhistamine from rat histamine H3 receptor by cell-based assay. An outline of the steps: (§1)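 Radioligand binding with [³H]R-α-methylhistamine on membranes of CHO or HEK293 cells expressing human, rat or mouse H₃ receptor.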
Assay [2] concerns the target Histamine H3 receptor (Mus musculus, UniProt P58406). The experiment in a line: Displacement of [3H]R-alpha-methylhistamine from mouse histamine H3 receptor by cell-based assay. An outline of the steps:
as §1
A general note: Loss of bound radioactivity is the signal in a displacement assay; it reports binding, not function.

A further assay deals with Histamine H1 receptor (Homo sapiens, UniProt P35367). In words: Inhibition of human histamine H1 receptor.
Sequence of Histamine H1 receptor (P35367 whole entry): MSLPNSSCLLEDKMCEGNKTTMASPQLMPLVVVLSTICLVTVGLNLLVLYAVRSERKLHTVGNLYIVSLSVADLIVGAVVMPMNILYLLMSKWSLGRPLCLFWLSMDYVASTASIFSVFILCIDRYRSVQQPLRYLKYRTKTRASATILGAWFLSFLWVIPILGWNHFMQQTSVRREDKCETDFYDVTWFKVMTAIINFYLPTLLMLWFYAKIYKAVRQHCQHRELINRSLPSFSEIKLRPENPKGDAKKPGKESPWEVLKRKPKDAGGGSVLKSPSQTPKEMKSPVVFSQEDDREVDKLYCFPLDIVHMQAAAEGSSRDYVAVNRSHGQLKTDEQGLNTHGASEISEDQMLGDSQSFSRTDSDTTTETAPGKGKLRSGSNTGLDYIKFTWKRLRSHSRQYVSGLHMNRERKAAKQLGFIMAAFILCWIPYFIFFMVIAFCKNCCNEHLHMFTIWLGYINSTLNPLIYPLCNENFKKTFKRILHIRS
The target in a further assay is Histamine H2 receptor (Homo sapiens, UniProt P25021). The experiment in a line: Inhibition of human histamine H2 receptor.
Sequence of Histamine H2 receptor (P25021 whole entry): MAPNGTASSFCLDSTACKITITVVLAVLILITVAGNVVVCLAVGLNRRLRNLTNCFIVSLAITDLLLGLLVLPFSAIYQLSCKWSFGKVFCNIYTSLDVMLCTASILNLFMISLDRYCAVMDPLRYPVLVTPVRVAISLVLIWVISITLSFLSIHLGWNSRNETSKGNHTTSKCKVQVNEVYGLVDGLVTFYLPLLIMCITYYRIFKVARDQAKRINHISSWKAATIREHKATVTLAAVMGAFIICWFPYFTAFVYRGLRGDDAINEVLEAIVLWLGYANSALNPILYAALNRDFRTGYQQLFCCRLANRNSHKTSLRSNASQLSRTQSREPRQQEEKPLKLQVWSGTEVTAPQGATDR
The next assay deals with Histamine H4 receptor (Homo sapiens, UniProt Q9H3N8). In words: Inhibition of human histamine H4 receptor.
Sequence of Histamine H4 receptor (Q9H3N8 whole entry): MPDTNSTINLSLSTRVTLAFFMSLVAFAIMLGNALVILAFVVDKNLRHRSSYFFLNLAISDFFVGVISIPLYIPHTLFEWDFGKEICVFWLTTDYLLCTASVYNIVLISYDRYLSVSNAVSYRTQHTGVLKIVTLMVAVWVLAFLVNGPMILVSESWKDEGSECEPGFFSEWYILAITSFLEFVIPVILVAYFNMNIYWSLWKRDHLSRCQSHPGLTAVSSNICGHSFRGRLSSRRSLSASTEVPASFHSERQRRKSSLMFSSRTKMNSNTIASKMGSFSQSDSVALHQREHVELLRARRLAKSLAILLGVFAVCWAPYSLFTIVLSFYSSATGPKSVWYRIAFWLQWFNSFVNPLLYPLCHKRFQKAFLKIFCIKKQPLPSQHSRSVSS

Molecules are shown by their SMILES.

Sequence of Histamine H3 receptor (Rattus norvegicus, UniProt Q9QYN8) (Q9QYN8 whole entry): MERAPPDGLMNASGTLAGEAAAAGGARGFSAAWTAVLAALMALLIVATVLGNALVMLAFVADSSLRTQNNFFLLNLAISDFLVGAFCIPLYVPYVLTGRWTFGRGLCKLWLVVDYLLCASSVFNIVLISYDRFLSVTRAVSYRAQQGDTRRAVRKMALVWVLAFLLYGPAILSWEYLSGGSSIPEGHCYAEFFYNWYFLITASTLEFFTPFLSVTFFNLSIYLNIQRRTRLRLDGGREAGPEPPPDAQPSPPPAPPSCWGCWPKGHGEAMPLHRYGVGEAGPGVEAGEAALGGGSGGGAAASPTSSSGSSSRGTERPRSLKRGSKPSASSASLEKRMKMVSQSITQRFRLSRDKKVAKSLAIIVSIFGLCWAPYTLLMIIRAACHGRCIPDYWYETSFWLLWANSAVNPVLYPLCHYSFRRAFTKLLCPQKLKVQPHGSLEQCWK
Sequence of Histamine H3 receptor (Mus musculus, UniProt P58406) (P58406 whole entry): as the sequence (Q9QYN8 whole entry) above, with T15A, A286T, A290G, R387H, I389V counted along it

Take `COc1cccc2c1O[C@@H](c1ccc(OCCCN3CCCC3)cc1)[C@H](C)S2(=O)=O`: the Ki (as a rule, the equilibrium dissociation constant of an inhibitor or competing ligand from its target) came out at 2.8 nM at Histamine H3 receptor [1] and 5.9 nM on Histamine H3 receptor [2]. Moreover, the IC50 at Histamine H1 receptor, against Histamine H2 receptor and against Histamine H4 receptor was > 10000 nM each time.

Source of the values: ChEMBL document CHEMBL1152368, “Synthesis, structure-activity relationships, and biological profiles of a dihydrobenzoxathiin class of histamine H(3) receptor inverse agonists” (Bioorg Med Chem Lett, 2009).
